# Reference: ChEMBL document CHEMBL1135552, “Synthesis and biological activities of cyclic lanthionine enkephalin analogues: delta-opioid receptor selective ligands” (J Med Chem, 2002)
# What was measured:
# [1] = biological target: T1, Mu-type opioid receptor (Homo sapiens, UniProt P35372); assay: Inhibition of binding of [3H]diprenorphine to cloned human Opioid receptor mu 1 expressed in CHO cell membrane;Range is in between (1.8-2.2); assay type: cell-based
# [2] = biological target: T2, Delta-type opioid receptor (Homo sapiens, UniProt P41143); assay: Inhibition of binding of [3H]diprenorphine to cloned human Opioid receptor delta 1 expressed in CHO cell membrane;Range is between (1.7-2.3); assay type: cell-based
# T2 sequence (P41143 whole entry): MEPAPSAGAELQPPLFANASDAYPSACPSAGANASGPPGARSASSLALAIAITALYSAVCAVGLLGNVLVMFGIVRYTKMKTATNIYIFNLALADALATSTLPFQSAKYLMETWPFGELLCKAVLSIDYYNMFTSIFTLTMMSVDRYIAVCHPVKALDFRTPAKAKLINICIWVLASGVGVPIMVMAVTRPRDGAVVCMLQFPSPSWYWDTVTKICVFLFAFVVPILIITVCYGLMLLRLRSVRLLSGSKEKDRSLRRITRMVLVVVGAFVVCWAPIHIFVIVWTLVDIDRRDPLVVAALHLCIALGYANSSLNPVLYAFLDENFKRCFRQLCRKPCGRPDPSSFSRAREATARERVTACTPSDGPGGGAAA
# [3] = species on record: Rattus norvegicus; assay: Dosage necessary to produce half maximal effect; Range is in between (0.0010-0.0024); assay type: functional
# [4] = biological target: Mu-type opioid receptor (Cavia porcellus, UniProt P97266); assay: Ability to inhibit electrically evoked contractions of isolated muscle preparations of guinea pig ileum (GPI, mu receptor); assay type: functional, tissue-based
# Mu-type opioid receptor (Cavia porcellus, UniProt P97266), sequence (P97266 whole entry): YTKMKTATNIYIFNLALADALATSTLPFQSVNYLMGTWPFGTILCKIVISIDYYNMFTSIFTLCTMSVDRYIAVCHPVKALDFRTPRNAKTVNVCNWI
# Procedure, shortened: (§1)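 Electrically evoked contractions of isolated guinea pig ileum (GPI) or mouse vas deferens (MVD) preparations. A log dose-response curve for [Leu5]-enkephalin was run as standard on each ileum and vas preparation. IC50 values were normalised to that standard.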
# [5] = biological target: T3, Delta-type opioid receptor (Mus musculus, UniProt P32300); assay: Ability to inhibit electrically evoked contractions of isolated muscle preparations of mouse vas deferens (MVD, delta receptor); assay type: functional; procedure, shortened: as §1
# T3 sequence (P32300 whole entry): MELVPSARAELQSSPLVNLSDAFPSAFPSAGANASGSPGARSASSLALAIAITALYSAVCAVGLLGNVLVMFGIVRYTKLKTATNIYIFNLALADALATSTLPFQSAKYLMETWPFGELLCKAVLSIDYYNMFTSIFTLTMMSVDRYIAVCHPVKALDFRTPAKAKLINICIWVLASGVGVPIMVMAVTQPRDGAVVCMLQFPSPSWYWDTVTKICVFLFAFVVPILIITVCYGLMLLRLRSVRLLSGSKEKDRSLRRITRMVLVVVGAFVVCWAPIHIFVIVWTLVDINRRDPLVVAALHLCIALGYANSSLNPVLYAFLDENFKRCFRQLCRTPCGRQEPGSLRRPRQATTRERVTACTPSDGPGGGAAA
# [6] = biological target: T4, Kappa-type opioid receptor (Homo sapiens, UniProt P41145); assay: Inhibition of binding of [3H]diprenorphine to cloned human Opioid receptor kappa 1 expressed in CHO cell membrane;Range is in between (1400-1900); assay type: cell-based
# T4 sequence (P41145 whole entry): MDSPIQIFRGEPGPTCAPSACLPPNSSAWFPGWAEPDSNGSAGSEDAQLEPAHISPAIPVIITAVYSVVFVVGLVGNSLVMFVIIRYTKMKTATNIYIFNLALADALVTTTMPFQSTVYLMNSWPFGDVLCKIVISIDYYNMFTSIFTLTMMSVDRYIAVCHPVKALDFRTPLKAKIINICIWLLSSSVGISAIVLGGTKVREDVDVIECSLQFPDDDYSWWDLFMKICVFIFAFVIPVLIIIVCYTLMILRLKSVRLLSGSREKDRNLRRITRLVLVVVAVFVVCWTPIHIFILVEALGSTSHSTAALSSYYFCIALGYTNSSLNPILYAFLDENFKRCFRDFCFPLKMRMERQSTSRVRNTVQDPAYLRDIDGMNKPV
# Procedure, shortened: (§2)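 Membranes from CHO cells expressing cloned human µ, δ or κ receptors in Tris-HCl pH 7.8 buffer with EGTA, MgCl2 and protease inhibitors. 50-100 µg protein with 0.4 nM (final) [3H]-diprenorphine, 60 min, room temperature. Filtered on PEI/BSA-treated GF/B filters, counted by scintillation. Nonspecific binding with 10 µM naloxone. Four-parameter one-site fit; Ki by Cheng-Prusoff.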
# [7] = biological target: T4, Kappa-type opioid receptor; assay: Inhibition of binding of [3H]diprenorphine to cloned human Opioid receptor kappa 1 expressed in CHO cell membrane; assay type: cell-based
# [8] = biological target: T1, Mu-type opioid receptor; assay: Inhibition of binding of [3H]diprenorphine to cloned human Opioid receptor mu 1 expressed in CHO cell membrane;Range is in between (580-680); assay type: cell-based; procedure, shortened: as §2
# [9] = biological target: T2, Delta-type opioid receptor; assay: Inhibition of binding of [3H]diprenorphine to cloned human Opioid receptor delta 1 expressed in CHO cell membrane;Range is between (0.35-2.5); assay type: cell-based; procedure, shortened: as §2
# [10] = species on record: Rattus norvegicus; assay: Dosage necessary to produce half maximal effect; Range is in between (0.017-0.41); assay type: functional
# [11] = biological target: T3, Delta-type opioid receptor; assay: Ability to inhibit electrically evoked contractions of isolated muscle preparations of mouse vas deference (MVD, delta receptor); assay type: functional; procedure, shortened: as §1
# [12] = species on record: Rattus norvegicus; assay: Dosage necessary to produce half maximal effect; Range is in between (98-163); assay type: functional
# [13] = biological target: T1, Mu-type opioid receptor; assay: Inhibition of binding of [3H]diprenorphine to cloned human Opioid receptor mu 1 expressed in CHO cell membrane;Range is in between (110-150); assay type: cell-based; procedure, shortened: as §2
# [14] = biological target: T2, Delta-type opioid receptor; assay: Inhibition of binding of [3H]diprenorphine to cloned human Opioid receptor delta 1 expressed in CHO cell membrane;Range is between (0.66-0.95); assay type: cell-based; procedure, shortened: as §2
# [15] = species on record: Rattus norvegicus; assay: Dosage necessary to produce half maximal effect; Range is in between (0.04-0.33); assay type: functional
# [16] = biological target: T4, Kappa-type opioid receptor; assay: Inhibition of binding of [3H]diprenorphine to cloned human Opioid receptor kappa 1 expressed in CHO cell membrane; range is in between (4700-8500); assay type: cell-based; procedure, shortened: as §2
# [17] = biological target: T1, Mu-type opioid receptor; assay: Inhibition of binding of [3H]diprenorphine to cloned human Opioid receptor mu 1 expressed in CHO cell membrane;Range is in between (1.3-3.7); assay type: cell-based
# [18] = biological target: T2, Delta-type opioid receptor; assay: Inhibition of binding of [3H]diprenorphine to cloned human Opioid receptor delta 1 expressed in CHO cell membrane;Range is in between (0.62-0.65); assay type: cell-based
# [19] = species on record: Rattus norvegicus; assay: Dosage necessary to produce half maximal effect; Range is in between (0.0010-0.0034); assay type: functional
# [20] = species on record: Rattus norvegicus; assay: Dosage necessary to produce half maximal effect; Range is in between (10-24); assay type: functional
# T1 sequence (P35372 whole entry): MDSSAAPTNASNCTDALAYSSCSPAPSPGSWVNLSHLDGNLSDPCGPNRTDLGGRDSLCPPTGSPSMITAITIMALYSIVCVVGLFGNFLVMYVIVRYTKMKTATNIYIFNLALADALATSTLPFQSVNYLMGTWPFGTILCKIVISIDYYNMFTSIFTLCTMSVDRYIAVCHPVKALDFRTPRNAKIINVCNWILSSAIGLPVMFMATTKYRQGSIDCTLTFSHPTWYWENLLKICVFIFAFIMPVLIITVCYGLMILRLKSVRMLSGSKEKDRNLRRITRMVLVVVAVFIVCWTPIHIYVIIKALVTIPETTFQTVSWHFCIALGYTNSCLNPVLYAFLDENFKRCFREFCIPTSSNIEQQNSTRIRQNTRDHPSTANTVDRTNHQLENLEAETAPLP
compound,measurement,setting,value
N[C@@H](Cc1ccc(O)cc1)C(=O)N[C@@H]1CSC[C@H](C(=O)O)NC(=O)[C@H](Cc2ccccc2)NC(=O)CNC1=O,Ki,[1],2 nM
same,Ki,[2],2 nM
same,ED50,[3],0.0015 nM
same,IC50,[4],0.56 nM
same,IC50,[5],1.58 nM
same,Ki,[6],1600 nM
CC1(C)SC[C@H](C(=O)O)NC(=O)[C@H](Cc2ccccc2)NC(=O)CNC(=O)[C@@H]1NC(=O)[C@@H](N)Cc1ccc(O)cc1,Ki,[7],> 10000 nM
same,Ki,[8],630 nM
same,Ki,[9],0.93 nM
same,ED50,[10],0.26 nM
same,IC50,[11],2.33 nM
same,IC50,[4],730 nM
CC1(C)SSC(C)(C)[C@@H](NC(=O)[C@@H](N)Cc2ccc(O)cc2)C(=O)NCC(=O)N[C@@H](Cc2ccccc2)C(=O)N[C@H]1C(=O)O,ED50,[12],130 nM
CC1(C)SC[C@@H](C(=O)O)NC(=O)[C@H](Cc2ccccc2)NC(=O)CNC(=O)[C@@H]1NC(=O)[C@@H](N)Cc1ccc(O)cc1,Ki,[7],> 1000 nM
same,Ki,[13],130 nM
same,Ki,[14],0.79 nM
same,ED50,[15],0.12 nM
same,IC50,[11],0.26 nM
same,IC50,[4],82 nM
N[C@@H](Cc1ccc(O)cc1)C(=O)N[C@@H]1CSC[C@@H](C(=O)O)NC(=O)[C@H](Cc2ccccc2)NC(=O)CNC1=O,Ki,[16],6400 nM
same,Ki,[17],2.3 nM
same,Ki,[18],0.63 nM
same,ED50,[19],0.0018 nM
same,IC50,[4],1.06 nM
same,IC50,[5],0.35 nM
CN1CC[C@]23c4c5ccc(O)c4O[C@H]2[C@@H](O)C=C[C@H]3[C@H]1C5 [MORPHINE],ED50,[20],15 nM
